Experimental data from ChEMBL document CHEMBL1944562, “Design, synthesis of some new (2-aminothiazol-4-yl)methylester derivatives as possible antimicrobial and antitubercular agents” (2012).

Assays:
Assay type in all cases: functional
[1] = tested on: Klebsiella pneumoniae; test: Antibacterial activity against Klebsiella pneumoniae after 16 to 18 hrs by […]
[2] = tested on: Aspergillus flavus; test: Antifungal activity against Aspergillus flavus NCIM N0.524 after 3 to 4 days by serial plate dilution method
[3] = tested on: Trichophyton mentagrophytes; test: Antifungal activity against Trichophyton mentagrophytes after 3 to 4 days by serial plate dilution method
[4] = tested on: Candida albicans; test: Antifungal activity against Candida albicans after 3 to 4 days by serial plate dilution method
[5] = tested on: Mycobacterium tuberculosis; test: Antitubercular activity against Mycobacterium tuberculosis H37Rv after 7 days by resazurin assay; details: 168 h
Procedure, shortened: (§1)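 M. tuberculosis H37Rv ATCC 27294 grown in Middlebrook 7H9 broth with 10% OADC and adjusted to McFarland 2. Culture was diluted 1:4 into fresh medium. Compounds came from 2 mg/mL DMF stocks, screened first at 1, 10 and 100, then at 0.3125–5. DMF-only controls were included. After 7 days at 37 °C, 0.01% resazurin was added; a blue-to-pink change marked growth, and the MIC was read.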

[6] = tested on: Mycobacterium tuberculosis; test: Antitubercular activity against Mycobacterium tuberculosis H37Rv assessed as growth inhibition after 7 days by resazurin assay; procedure, shortened: as §1
[7] = tested on: Aspergillus fumigatus; test: Antifungal activity against Aspergillus fumigatus NCIM N0.902 after 3 to 4 days by serial plate dilution method
[8] = tested on: Escherichia coli; test: Antibacterial activity against Escherichia coli ATCC 25922 at MIC after 3 to 4 days
Procedure, shortened: (§2)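 Agar well diffusion on seeded agar plates, 20 mL agar per dish, dried 1 h at 37 °C. Wells punched and loaded with test compound in DMSO at its MIC. DMSO-only control. Plates run in triplicate and kept 3-4 days at 37 °C. Inhibition zone diameter measured.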

[9] = tested on: Candida albicans; test: Antifungal activity against Candida albicans at MIC after 3 to 4 days
Procedure, shortened: (§3)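 Fungal suspension made by transferring a loopful of culture to 3 mL saline and seeding agar plates, 20 mL agar per dish, dried 1 h at 37 °C. Punched wells loaded with test compound in DMSO at its MIC. DMSO-only control. Triplicate plates held 3-4 days at 37 °C. Inhibition zone diameter measured.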

[10] = tested on: Mycolicibacterium fortuitum; test: Antitubercular activity against Mycobacterium fortuitum ATCC 19542 after 7 days by resazurin assay; details: ATCC 19542, 168 h
Procedure, shortened: (§4)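 Middlebrook 7H9 broth with 10% OADC, culture adjusted to McFarland 2. 50 µL culture added to 150 µL fresh medium. Stocks at 2 mg/mL in DMF, tested first at 1, 10 and 100 µg/mL, then at 0.3125-5 µg/mL. DMF controls. After 7 days at 37 °C, 0.01% resazurin added. Blue-to-pink change read for MIC.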

[11] = tested on: Pseudomonas aeruginosa; test: Antibacterial activity against Pseudomonas aeruginosa ATCC 27853 at MIC after 3 to 4 days; procedure, shortened: as §2
[12] = tested on: Bacillus subtilis; test: Antibacterial activity against Bacillus subtilis after 16 to 18 hrs by […]
[13] = tested on: Bacillus subtilis; test: Antibacterial activity against Bacillus subtilis at MIC after 3 to 4 days; procedure, shortened: as §2
[14] = tested on: Mycolicibacterium smegmatis; test: Antitubercular activity against Mycobacterium smegmatis ATCC 19420 after 7 days by resazurin assay; details: ATCC 19420, 168 h; procedure, shortened: as §4
[15] = tested on: Talaromyces marneffei; test: Antifungal activity against Penicillium marneffei after 3 to 4 days by serial plate dilution method
[16] = tested on: Aspergillus fumigatus; test: Antifungal activity against Aspergillus fumigatus NCIM N0.902 at MIC after 3 to 4 days; procedure, shortened: as §3
[17] = tested on: Escherichia coli; test: Antibacterial activity against Escherichia coli ATCC 25922 after 16 to 18 hrs by […]
[18] = tested on: Aspergillus flavus; test: Antifungal activity against Aspergillus flavus NCIM N0.524 at MIC after 3 to 4 days; procedure, shortened: as §3
[19] = tested on: Staphylococcus aureus; test: Antibacterial activity against Staphylococcus aureus ATCC 25923 at […] after 3 to 4 days; procedure, shortened: as §2
[20] = tested on: Klebsiella pneumoniae; test: Antibacterial activity against Klebsiella pneumoniae at MIC after 3 to 4 days; procedure, shortened: as §2
[21] = tested on: Talaromyces marneffei; test: Antifungal activity against Penicillium marneffei at MIC after 3 to 4 days; procedure, shortened: as §3
[22] = tested on: Staphylococcus aureus; test: Antibacterial activity against Staphylococcus aureus ATCC 25923 after 16 to 18 hrs by serial plate dilution method
[23] = tested on: Pseudomonas aeruginosa; test: Antibacterial activity against Pseudomonas aeruginosa ATCC 27853 after 16 to 18 hrs by […]
[24] = tested on: Trichophyton mentagrophytes; test: Antifungal activity against Trichophyton mentagrophytes at MIC after 3 to 4 days; procedure, shortened: as §3

N#Cc1ccc(C(=O)OCc2csc(N)n2)cn1
> 100 µg/mL: MIC [5] | MIC [10] | MIC [14]
6.25 µg/mL: MIC [1] | MIC [3] | MIC [7] | MIC [12] | MIC [17] | MIC [22] | MIC [23]
16 mm: diameter of the inhibition zone (DIZ) [8] | diameter of the inhibition zone (DIZ) [11] | diameter of the inhibition zone (DIZ) [13] | diameter of the inhibition zone (DIZ) [16] | diameter of the inhibition zone (DIZ) [19] | diameter of the inhibition zone (DIZ) [20] | diameter of the inhibition zone (DIZ) [24]
0%: growth inhibition (GI) [6]
25 µg/mL: MIC [2] | MIC [4] | MIC [15]
<10 mm: diameter of the inhibition zone (DIZ) [9] | diameter of the inhibition zone (DIZ) [18] | diameter of the inhibition zone (DIZ) [21]

Nc1nc(COC(=O)c2c(F)cccc2Cl)cs1
12.5 µg/mL: MIC [1] | MIC [4] | MIC [23]
10 µg/mL: MIC [10] | MIC [14]
16 mm: diameter of the inhibition zone (DIZ) [13] | diameter of the inhibition zone (DIZ) [19]
11 mm: diameter of the inhibition zone (DIZ) [9] | diameter of the inhibition zone (DIZ) [11] | diameter of the inhibition zone (DIZ) [20]
6.25 µg/mL: MIC [12] | MIC [22]
95%: growth inhibition (GI) [6]
25 µg/mL: MIC [2] | MIC [3] | MIC [7] | MIC [15] | MIC [17]
<10 mm: diameter of the inhibition zone (DIZ) [8] | diameter of the inhibition zone (DIZ) [16] | diameter of the inhibition zone (DIZ) [18] | diameter of the inhibition zone (DIZ) [21] | diameter of the inhibition zone (DIZ) [24]
0.625 µg/mL: MIC [5]

Nc1nc(COC(=O)c2c(F)cc(F)cc2F)cs1
<10 mm: diameter of the inhibition zone (DIZ) [13] | diameter of the inhibition zone (DIZ) [19] | diameter of the inhibition zone (DIZ) [20]
5 µg/mL: MIC [5]
6.25 µg/mL: MIC [2] | MIC [3] | MIC [4] | MIC [7] | MIC [15] | MIC [17] | MIC [23]
> 100 µg/mL: MIC [10]
10 µg/mL: MIC [14]
16 mm: diameter of the inhibition zone (DIZ) [8] | diameter of the inhibition zone (DIZ) [9] | diameter of the inhibition zone (DIZ) [11] | diameter of the inhibition zone (DIZ) [16] | diameter of the inhibition zone (DIZ) [18] | diameter of the inhibition zone (DIZ) [21] | diameter of the inhibition zone (DIZ) [24]
25 µg/mL: MIC [1] | MIC [12] | MIC [22]
<90%: growth inhibition (GI) [6]

Nc1nc(COC(=O)c2ccco2)cs1
6.25 µg/mL: MIC [1] | MIC [2] | MIC [4] | MIC [12] | MIC [15] | MIC [17] | MIC [22] | MIC [23]
0%: growth inhibition (GI) [6]
<10 mm: diameter of the inhibition zone (DIZ) [16] | diameter of the inhibition zone (DIZ) [24]
16 mm: diameter of the inhibition zone (DIZ) [8] | diameter of the inhibition zone (DIZ) [9] | diameter of the inhibition zone (DIZ) [11] | diameter of the inhibition zone (DIZ) [13] | diameter of the inhibition zone (DIZ) [18] | diameter of the inhibition zone (DIZ) [19] | diameter of the inhibition zone (DIZ) [20] | diameter of the inhibition zone (DIZ) [21]
> 100 µg/mL: MIC [5] | MIC [10] | MIC [14]
25 µg/mL: MIC [3] | MIC [7]

Nc1nc(COC(=O)c2ccc3ccccc3c2)cs1
2.5 µg/mL: MIC [5]
6.25 µg/mL: MIC [1] | MIC [4] | MIC [12] | MIC [17] | MIC [22] | MIC [23]
12.5 µg/mL: MIC [2] | MIC [3] | MIC [7] | MIC [15]
11 mm: diameter of the inhibition zone (DIZ) [16] | diameter of the inhibition zone (DIZ) [18] | diameter of the inhibition zone (DIZ) [21] | diameter of the inhibition zone (DIZ) [24]
<90%: growth inhibition (GI) [6]
16 mm: diameter of the inhibition zone (DIZ) [8] | diameter of the inhibition zone (DIZ) [9] | diameter of the inhibition zone (DIZ) [11] | diameter of the inhibition zone (DIZ) [13] | diameter of the inhibition zone (DIZ) [19] | diameter of the inhibition zone (DIZ) [20]
10 µg/mL: MIC [10] | MIC [14]

Nc1nc(COC(=O)c2ccc([N+](=O)[O-])cc2)cs1
25 µg/mL: MIC [22]
11 mm: diameter of the inhibition zone (DIZ) [8]
10 µg/mL: MIC [10] | MIC [14]
6.25 µg/mL: MIC [1] | MIC [2] | MIC [3] | MIC [4] | MIC [7] | MIC [15]
10 mm: diameter of the inhibition zone (DIZ) [11] | diameter of the inhibition zone (DIZ) [13]
<10 mm: diameter of the inhibition zone (DIZ) [19]
16 mm: diameter of the inhibition zone (DIZ) [9] | diameter of the inhibition zone (DIZ) [16] | diameter of the inhibition zone (DIZ) [18] | diameter of the inhibition zone (DIZ) [20] | diameter of the inhibition zone (DIZ) [21] | diameter of the inhibition zone (DIZ) [24]
1 µg/mL: MIC [5]
12.5 µg/mL: MIC [12] | MIC [17] | MIC [23]
90%: growth inhibition (GI) [6]
